For data set [1], the system named is Plasmodium falciparum. The data set is described as follows: Antiplasmodial activity against blood stage of Plasmodium falciparum 3D7 assessed as parasite growth inhibition. The class given is functional, organism-based.
For data set [2], the system named is Plasmodium falciparum. Briefly: Covalent binding affinity to N-terminal 6His-SUMO-tagged Plasmodium falciparum FKBP35 binding domain (FBD35) (Q5-A128) expressed in Escherichia coli BL21 (DE3) cells assessed as binding at C106 position by mass spectrometry. A digest of the protocol:
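Protein-compound reaction mixture saved in parallel with DSC. Denatured in urea/NaCl in 50 mM Tris pH 8.0, reduced with TCEP at 37 °C for 60 min, free thiols alkylated with iodoacetamide at RT in the dark for 30 min. Digested with chymotrypsin (1:100 molar) overnight at 37 °C, quenched with formic acid. Peptides resolved on C18 UPLC at 45 °C and analyzed by Q Exactive HF MS.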

Data set [3] has as its target Peptidyl-prolyl cis-trans isomerase FKBP1A (Homo sapiens, UniProt P62942). The data set is described as follows: Binding affinity to N-terminal 6His-SUMO-tagged human full length FKBP12 expressed in Escherichia coli BL21 (DE3) cells assessed as change in melting temperature at 40 uM by differential scanning […] analysis. A digest of the protocol:
(§1)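 Differential scanning calorimetry. Purified protein (6His-SUMO tag removed) dialyzed into 25 mM HEPES pH 7.8, 150 mM NaCl. Protein at 0.4 mg/mL (6-9 uM), with or without compound at 40 µM, 2% DMSO (v/v). Scanned 25-90 °C, reference scans subtracted. Tm taken as midpoint of the heat capacity curve.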

Data set [4] has as its system Plasmodium falciparum. The data set is described as follows: Binding affinity to N-terminal 6His-SUMO-tagged Plasmodium falciparum FKBP35 binding domain (FBD35) (Q5-A128) expressed in Escherichia coli BL21 (DE3) cells assessed as change in melting temperature at 40 uM by differential scanning […] analysis. In a few lines: as §1
Data set [5] concerns Plasmodium falciparum. The data set is described as follows: Antiplasmodial activity against blood stage of Plasmodium falciparum NF54 assessed as parasite growth inhibition.
Data set [6] in a line: Displacement of fluorescent tracer Rap-Gly-BDP from nanoluciferse-tagged Plasmodium falciparum FKBP35 expressed in HEK293T cells incubated for 2 hrs by NanoBRET assay. The class given is cell-based. The conditions noted are these: HEK-293T. In a few lines:
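HEK293T cells stably expressing N-terminal NanoLuc-FKBP35 (lentiviral, puromycin-selected) plated at 0.2 x 10^6 cells/mL in Opti-MEM and incubated overnight at 37°C, 5% CO2. Rap-Gly-BDP tracer added to 1 µM for 10 min, then test compounds at varying concentrations for 2 h at 37°C. Nano-Glo substrate plus extracellular NanoLuc inhibitor added and read immediately. BRET ratio corrected against no-tracer control.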
For orientation: BRET reads energy transfer from a luciferase to a nearby fluorophore.

Structures are written as SMILES. Calls of active or inactive are those of the source. No cut-off for these calls is given here.

Peptidyl-prolyl cis-trans isomerase FKBP1A, sequence (P62942 whole entry): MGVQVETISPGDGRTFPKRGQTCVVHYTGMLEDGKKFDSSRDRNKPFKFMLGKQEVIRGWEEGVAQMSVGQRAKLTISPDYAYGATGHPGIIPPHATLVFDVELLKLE

With `CCc1ccccc1NC(=O)CSc1nc2cccnc2[nH]1`, in the data set on Plasmodium falciparum [1], the half-inhibitory concentration (IC50) was found to be 0.235 µM.
With `C=CC(=O)NCc1ccccc1NC(=O)CSc1nc2cccnc2[nH]1`, in the data set with Plasmodium falciparum [2], the result was Active. Further, in data set [3], the Activity result is on record as “Not Active”. Also, the outcome in the data set on Plasmodium falciparum [4] was inactive.
`CC[C@H]1CN(Cc2ccccn2)C(=O)C2CCCC1N2S(=O)(=O)c1cc(Cl)cc(Cl)c1` (some centres undefined): the IC50 with Plasmodium falciparum [5] was 2.3 µM.
For the compound `C=CC(=O)NCc1ccc(NC(=O)CSc2nc3cccnc3[nH]2)cc1`, the outcome in the data set with Plasmodium falciparum [2] was Active. In addition, the Activity result in data set [3] is reported as “Not Active”. Besides, the result in the data set with Plasmodium falciparum [4] was inactive.
As for `CCC(=O)NCc1ccccc1NC(=O)CSc1nc2cccnc2[nH]1`, the Activity entry in data set [3] is on record as “Not Active”. For the same compound, in the data set on Plasmodium falciparum [4], the result was inactive.
On to `CO[C@H]1C[C@@H]2CC[C@@H](C)[C@@](O)(O2)C(=O)C(=O)N2CCCC[C@H]2C(=O)O[C@H]([C@H](C)C[C@@H]2CC[C@@H](O)[C@H](OC)C2)CC(=O)[C@H](C)/C=C(\C)[C@@H](O)[C@@H](OC)C(=O)[C@H](C)C[C@H](C)/C=C/C=C/C=C/1C` [SIROLIMUS], for which the values for the half-inhibitory concentration (IC50) (in data set [6]; in the data set on Plasmodium falciparum [5]) were 0.034 µM and 2.6 µM, respectively.
With `C=CC[C@@H]1/C=C(\C)C[C@H](C)C[C@H](OC)[C@H]2O[C@@](O)(C(=O)C(=O)N3CCCC[C@H]3C(=O)O[C@H](/C(C)=C/[C@@H]3CC[C@@H](O)[C@H](OC)C3)[C@H](C)[C@@H](O)CC1=O)[C@H](C)C[C@@H]2OC` [TACROLIMUS ANHYDROUS], in the data set with Plasmodium falciparum [5], the IC50 turned out to be 1.9 µM.
`O=C(NNC(=O)C12CC3CC(CC(C3)C1)C2)c1ccncc1`: the half-maximal inhibitory concentration (IC50) in the data set on Plasmodium falciparum [1] came out at 0.25 µM.

By IC50 is commonly meant the concentration that inhibits the measured activity by half.

The values above are taken from ChEMBL document CHEMBL4725452, “Targeted Covalent Inhibition of Plasmodium FK506 Binding Protein 35” (ACS Med Chem Lett, 2020).
